Series [1] has as its system Human immunodeficiency virus 1. The series is described as follows: Antiviral activity against HIV1 virus-like particles harboring wild type reverse transcriptase infected in human U2OS cells after 24 hrs by Renilla luciferase assay. The class given is functional, organism-based. The note with it: read-out: IC50. The gist of the method:
(§1)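 U2OS cells seeded 5 × 10^4 per well, infected next day with HIV-1 VLPs carrying wt or mutant RT at MOI 0.01 with polybrene 6 μg/mL plus compound; 1 h at 37 °C, washed, compound-containing media 24 h, then compound-free media 24 h. Lysate Gluc activity (Renilla luciferase reagent) normalised to protein.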

A short description of series [2]: Cytotoxicity against human U2OS cells assessed as reduction of cell viability after 48 hrs. In kind it is cell-based. The gist of the method:
(§2)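 Impedance-based real-time viability: U2OS (3.5 × 10^3) or TZM-bl (8.5 × 10^3) cells seeded on electrode plates, compounds in DMSO added 24 h later (final DMSO 0.5%), cell index recorded over a further 48 h. CC50 = concentration lowering cell index by 50% relative to DMSO-only cells.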

The target of series [3] is Human immunodeficiency virus type 1 reverse transcriptase (Human immunodeficiency virus 1, UniProt Q72547). The series is described as follows: (§3) Inhibition of HIV1 reverse transcriptase using 234-nt long RNA/18-mer DNA oligonucleotide as template/primer preincubated for 15 mins followed by incubation with template/primer for 40 mins by liquid scintillation counting in presence of alpha[P33]-dCTP.

Series [4] concerns Human immunodeficiency virus 1. The series is described as follows: Antiviral activity against HIV1 virion infected in human TZM-bl cells after 48 hrs by firefly luciferase assay. The class given is functional, organism-based. The gist of the method: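 TZM-bl cells (LTR-driven firefly luciferase), 5 × 10^4 per well, infected next day with ACH-2-derived HIV-1 stock (PMA-induced; 30 ng p24 per well) plus compound for 2 h at 37 °C; medium then replaced with compound-containing medium for 48 h.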

The test system of series [5] is Human immunodeficiency virus 1. In words: Potency index, ratio of nevirapine IC50 to compound IC50 for HIV1 virus-like particles infected in human U2OS cells. In kind it is functional.
Series [6] can be described thus: Cytotoxicity against human TZM-bl cells assessed as reduction of cell viability after 48 hrs. In kind it is cell-based. The gist of the method: as §2
The subject of series [7] is Human immunodeficiency virus 1. The series is described as follows: Antiviral activity against HIV1 virus-like particles harboring reverse transcriptase K103N mutant infected in human U2OS cells after 24 hrs by Renilla luciferase assay. The class given is functional, organism-based. In a few lines: as §1
Series [8] deals with Human immunodeficiency virus 1. In words: Antiviral activity against HIV1 virus-like particles harboring reverse transcriptase Y181C mutant infected in human U2OS cells after 24 hrs by Renilla luciferase assay. The class given is functional, organism-based. The gist of the method:
as §1

Series [9] deals with Human immunodeficiency virus 1. The series is described as follows: Antiviral activity against HIV1 virus-like particles harboring reverse transcriptase K103N/Y181C double mutant infected in human U2OS cells after 24 hrs by Renilla luciferase assay. The class given is functional, organism-based. The gist of the method:
as §1

Series [10] has as its system Human immunodeficiency virus 1. In words: Selectivity ratio of IC50 for HIV1 virus-like particles harboring reverse transcriptase K103N/Y181C double mutant to IC50 for HIV1 virus-like particles harboring wild type reverse transcriptase. The class given is functional.
Series [11] concerns the target Human immunodeficiency virus type 1 reverse transcriptase (Human immunodeficiency virus 1) (UniProt Q72547). Described as §3.
A short description of series [12]: Selectivity index, ratio of CC50 for human U2OS cells to IC50 for HIV1 virus-like particles infected in U2OS cells. In kind it is functional.
A short description of series [13]: Selectivity index, ratio of CC50 for human TZM-bl cells to IC50 for HIV1 virion […]. In kind it is functional.
[14] abbreviates: Human immunodeficiency virus 1, U2OS, 24 h.
Where [15] appears, read: Human immunodeficiency virus 1, TZM-bl, 48 h, read-out: IC50.

Activity calls are given as the source filed them. The calls are words filed in the database; no cut-off is given here.

Take `Cc1ccc(Nc2nc(NCC3CCCO3)nc(Nc3ccc(C)cc3)n2)cc1` (stereo in doubt; 8): the figures for the IC50 in [1] (u2os), in series [3] and in series [4] (tzm-bl) were 16 µM, “Not Active” and “Not Active”, respectively. In series [2], the CC50 (usually the concentration at which the toxic effect on the cells reaches its halfway point) at 48 h was above 50 µM. In addition, in series [5], the “Ratio IC50” value is on record as 10.

As for `Cc1ccc(Nc2nc(O)nc(Nc3ccc(C)cc3)n2)cc1`, the IC50 (as a rule, the concentration that gives 50% inhibition) in [1] (setting [14]) is 0.067 µM; in series [3] (read-out: IC50) it was 55.1 µM; in [4] (setting [15]), 0.16 µM; in [9] (Human immunodeficiency virus 1, U2OS), 8 µM. Also, the CC50 at 48 h in [2] and in series [6] was above 12.5 µM in each case. For the same compound, the outcome in [7] and in series [8] was inactive. Further, in [10], the “Ratio IC50” value is on record as above 100.

Consider `Cc1ccc(Nc2nc(N)nc(Nc3ccc(C)cc3)n2)cc1`, for which the concentration for half-maximal inhibition (IC50) is 2.5 µM in series [1] (setting [14]), 116 µM in [3] (read-out: IC50) and 5.6 µM in series [4] (setting [15]). Also, the CC50 at 48 h in [2] is 42.2 µM; in series [6], 57 µM. For the same compound, in series [11], the inhibition result was “Dose-dependent effect”. The result in series [7], in series [8] and in series [9] was inactive. Also, the “Ratio CC50/IC50” value in series [12] turned out to be 17; in [13], 10.

For the origin of these results see ChEMBL document CHEMBL3784952, “Design, discovery, modelling, synthesis, and biological evaluation of novel and small, low toxicity s-triazine derivatives as HIV-1 non-nucleoside reverse transcriptase inhibitors” (Bioorg Med Chem, 2016).
